Here are results for three molecules from BindingDB's records for doi:10.1021/jm0100741 (Tohoku University, 2001).

Molecules are shown by their SMILES.

The target in experiment [1] is Dual specificity protein phosphatase 3 (Homo sapiens, UniProt P51452). Description: Inhibitory activity against vaccinia VH1-related phosphatase (VHR). An outline of the steps:
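Recombinant VHR expressed in E. coli and purified, used at 0.6 μM with 10 mM pNPP substrate in 50 mM succinate, 1 mM EDTA, 150 mM NaCl, pH 6.0, ± compound. Incubated 3 min at 37 °C, stopped with 1 N NaOH, and activity read as absorbance change at 405 nm.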

Experiment [2] concerns the target T1, M-phase inducer phosphatase 2 (Mus musculus, UniProt P30306).
T1 sequence (P30306 whole entry): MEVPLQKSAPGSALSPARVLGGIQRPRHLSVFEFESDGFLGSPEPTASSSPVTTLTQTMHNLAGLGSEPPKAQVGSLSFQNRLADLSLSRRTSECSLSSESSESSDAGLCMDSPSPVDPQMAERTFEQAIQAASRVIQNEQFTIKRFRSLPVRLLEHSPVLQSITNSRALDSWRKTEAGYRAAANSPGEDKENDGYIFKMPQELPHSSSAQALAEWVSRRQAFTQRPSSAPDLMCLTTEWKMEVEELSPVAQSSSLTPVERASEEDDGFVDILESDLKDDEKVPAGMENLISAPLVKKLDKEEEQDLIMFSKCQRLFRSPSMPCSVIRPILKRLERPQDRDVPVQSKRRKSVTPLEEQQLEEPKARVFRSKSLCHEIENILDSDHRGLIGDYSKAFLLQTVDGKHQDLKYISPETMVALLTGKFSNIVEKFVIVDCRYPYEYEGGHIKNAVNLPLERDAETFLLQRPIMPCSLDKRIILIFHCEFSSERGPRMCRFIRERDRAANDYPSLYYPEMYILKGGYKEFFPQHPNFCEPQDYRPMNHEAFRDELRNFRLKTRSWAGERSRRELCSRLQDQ
Description: Inhibitory activity against cell division cycle 25B.

Chain of Dual specificity protein phosphatase 3 (P51452 whole entry): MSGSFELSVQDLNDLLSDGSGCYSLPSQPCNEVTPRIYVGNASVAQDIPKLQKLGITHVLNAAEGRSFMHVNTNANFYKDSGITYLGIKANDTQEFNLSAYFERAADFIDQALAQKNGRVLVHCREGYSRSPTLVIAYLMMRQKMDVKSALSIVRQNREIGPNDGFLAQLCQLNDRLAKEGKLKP

For orientation: IC50 means the concentration needed to halve the response being measured. A low value points to greater potency. Regarding `O=C(OCc1ccccc1)c1c(O)oc(CO)c1O` [4-Hydroxy-5-hydroxymethyl-2-oxo-2,5-dihydro-furan-3-carboxylic acid benzyl ester], the IC50 in experiment [1] is over 250 µM; in experiment [2], over 125 µM.

Regarding `CC(C)=CCCC(C)CCOC(=O)c1c(O)oc(CO)c1O` (stereo unspecified) [4-Hydroxy-5-hydroxymethyl-2-oxo-2,5-dihydro-furan-3-carboxylic acid 3,7-dimethyl-oct-6-enyl ester], the IC50 in experiment [1] was over 250 µM; in experiment [2] it was over 125 µM.

Consider `O=C(OC1CCCCC1)c1c(O)oc(CO)c1O` [4-Hydroxy-5-hydroxymethyl-2-oxo-2,5-dihydro-furan-3-carboxylic acid cyclohexyl ester], for which the concentration for half-maximal inhibition (IC50) in experiment [1] is over 250 µM; in experiment [2], over 125 µM.
